Data: publication PMC2695835 (Bioorganic & medicinal chemistry, 2009)
“And” between values parts separate entries of the source, which are not always exact repeats. Equal values may be shown once. Read-outs that look alike come from different tables or passages of the source. Marks after values point to notes of the source that are not given here.

Experiments:
[1] = biological target: T1, GIVA cPLA2 (Homo sapiens, UniProt P47712); settings: reference 2-oxoamide inhibitors; ref [15]; cited from earlier work
T1 sequence (P47712 1-749): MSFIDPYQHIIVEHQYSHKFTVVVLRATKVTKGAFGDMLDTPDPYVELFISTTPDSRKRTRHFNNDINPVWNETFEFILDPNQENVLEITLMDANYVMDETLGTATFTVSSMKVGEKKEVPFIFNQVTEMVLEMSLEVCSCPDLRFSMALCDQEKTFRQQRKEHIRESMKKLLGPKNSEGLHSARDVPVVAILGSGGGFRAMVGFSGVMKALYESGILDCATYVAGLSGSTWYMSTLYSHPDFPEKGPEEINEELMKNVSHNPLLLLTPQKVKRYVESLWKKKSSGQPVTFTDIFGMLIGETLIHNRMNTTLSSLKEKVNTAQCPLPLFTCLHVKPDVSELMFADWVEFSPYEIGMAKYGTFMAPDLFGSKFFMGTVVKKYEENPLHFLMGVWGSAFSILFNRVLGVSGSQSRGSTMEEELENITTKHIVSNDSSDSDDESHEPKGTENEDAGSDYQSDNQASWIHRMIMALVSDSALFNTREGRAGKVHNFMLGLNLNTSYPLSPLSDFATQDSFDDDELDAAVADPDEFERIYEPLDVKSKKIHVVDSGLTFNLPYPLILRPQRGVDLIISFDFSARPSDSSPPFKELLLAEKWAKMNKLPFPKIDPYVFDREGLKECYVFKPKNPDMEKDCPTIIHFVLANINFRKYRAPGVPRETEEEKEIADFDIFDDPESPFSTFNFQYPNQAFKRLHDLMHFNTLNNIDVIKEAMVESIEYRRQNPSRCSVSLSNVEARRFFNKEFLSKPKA

[2] = biological target: T2, GVIA iPLA2 (Homo sapiens, UniProt O60733); settings: reference 2-oxoamide inhibitors; ref [15]; cited from earlier work
T2 sequence (O60733 1-806): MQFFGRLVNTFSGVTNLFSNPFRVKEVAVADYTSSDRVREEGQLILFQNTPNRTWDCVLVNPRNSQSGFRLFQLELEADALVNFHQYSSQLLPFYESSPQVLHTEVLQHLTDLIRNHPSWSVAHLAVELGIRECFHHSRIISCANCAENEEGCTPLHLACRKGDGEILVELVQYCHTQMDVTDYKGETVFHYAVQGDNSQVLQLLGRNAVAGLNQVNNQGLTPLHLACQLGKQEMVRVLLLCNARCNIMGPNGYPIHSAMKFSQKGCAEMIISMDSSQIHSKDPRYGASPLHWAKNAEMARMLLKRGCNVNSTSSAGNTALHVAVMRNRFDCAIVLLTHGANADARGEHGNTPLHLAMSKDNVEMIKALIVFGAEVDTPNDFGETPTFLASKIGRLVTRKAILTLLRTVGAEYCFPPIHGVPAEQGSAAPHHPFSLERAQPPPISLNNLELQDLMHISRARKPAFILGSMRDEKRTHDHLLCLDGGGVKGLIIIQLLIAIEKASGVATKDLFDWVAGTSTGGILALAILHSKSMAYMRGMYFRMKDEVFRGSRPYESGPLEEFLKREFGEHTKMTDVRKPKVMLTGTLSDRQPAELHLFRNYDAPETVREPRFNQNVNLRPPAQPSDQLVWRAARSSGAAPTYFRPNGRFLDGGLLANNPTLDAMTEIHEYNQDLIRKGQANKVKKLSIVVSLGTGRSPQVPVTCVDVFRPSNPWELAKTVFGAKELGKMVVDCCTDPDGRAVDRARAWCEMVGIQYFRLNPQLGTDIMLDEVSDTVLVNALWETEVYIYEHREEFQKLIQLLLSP

[3] = test system: RAW 264.7 macrophages; assay type: cell-based; settings: Mus musculus; for inhibition at 25 µM: RAW264.7, read-out: AA Release Inhibition (%); for IC50: RAW264.7, read-out: IC50 for the inhibition of arachidonic acid release, RAW 264.7 cells stimulated with Kdo2-Lipid A, concentration for half maximal inhibition of the maximum inhibition observed
Procedure, shortened: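 Mouse RAW 264.7 macrophages were grown in DMEM with 10% FBS, 2 mM glutamine, penicillin/streptomycin and non-essential amino acids at 37 °C in 5% CO2. Cells were seeded at 2 × 10^6 per well and left to adhere overnight. Test compound (25 μM) was added 30 min before Kdo2-Lipid A, and supernatants were collected 1 h later. AA was extracted, quantified by HPLC-MS and normalized to cell number by DNA quantitation.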

[4] = biological target: T1, GIVA cPLA2; test: In vitro GIVA cPLA2 inhibition, mixed micellar modified Dole assay; assay type: biochemical; settings: mole fraction of inhibitor in total substrate interface required to inhibit the enzyme by 50%; mixed micelles

In the case of `CCCCCCCCCCCCCCC(=O)C(=O)NCCCC(=O)COCC` [AX048], the “GIVA cPLA2 XI(50)” value [1] is listed as 0.022 ± 0.009 ^b mole fraction and the “GVIA iPLA2 XI(50)” value [2] is listed as 0.027 ± 0.009 ^b mole fraction.

Work on `CCCCCCCCCCCCCCC(=O)C(=O)NCCCCC(=O)OC(C)(C)C` [Compound 34] yielded an inhibition at 25 µM [3] of 11 ± 6%.

For `CCCCCCCCCCCCCCC(=O)C(=O)NCCCC(=O)O` [Compound 19], the inhibition at 25 µM [3] was 52 ± 5% and the IC50 [3] was about 25 µM.

`CCCCCCCCCCCCCCC(=O)C(=O)N[C@H](/C=C/C=C/C(=O)O)CCCC` [Compound 28] showed an inhibition at 25 µM [3] of 6 ± 10%.

`CCCCCCCCCCCCCCC(=O)C(=O)NCC(=O)OC` [Compound 37] showed an inhibition at 25 µM [3] of 30 ± 2%.

With `CCCCCCCCCCCCCCC(=O)C(=O)N[C@@H](CCCC)COCC(=O)O` [Compound 18, (S)-2-(2-(2-oxohexadecanamido)hexyloxy)acetic acid] the “GIVA cPLA2 XI(50)” value [4] was 0.017 mole fraction and 0.017 ± 0.002 mole fraction and the IC50 [3] was about 2 µM.

In the case of `CCCCCCCCCCCCCCC(=O)C(=O)N[C@@H](CCCC)C(=O)NCC(=O)OC` [Compound 4a, (S)-Methyl 2-(2-(2-oxohexadecanamido)hexanamido)acetate], the “GIVA cPLA2 XI(50)” value [4] is reported as 0.021 ± 0.009 mole fraction.

Compound `CCCCCCCCCCCCCCC(=O)C(=O)N[C@H](/C=C/C(=O)OCC)CCCC` [Compound 33] has an inhibition at 25 µM [3] of 16 ± 6%.

`CCCCCCCCCCCCCCC(=O)C(=O)N[C@@H](CCCC)CCC(=O)O` [Compound 26] gave an inhibition at 25 µM [3] of 79 ± 0.5%.

`CCCCCCCCCCC(=O)C(=O)N[C@@H](CCCC)C(=O)O` [Compound 21] gave an inhibition at 25 µM [3] of 27 ± 6%.

With `CCCCCCCCCCCCCCC(=O)C(=O)N[C@@H](CCCC)C(=O)NCC(=O)O` [Compound 9a, (S)-2-(2-(2-Oxohexadecanamido)hexanamido)acetic acid] the “GIVA cPLA2 XI(50)” value [4] was 0.035 ± 0.014 mole fraction.

Compound `CCCCCCCCCCCCCCC(=O)C(=O)N[C@H](/C=C/C(=O)O)CCCC` [Compound 30] has an inhibition at 25 µM [3] of 74 ± 8% and an IC50 [3] of about 25 µM.

With `CCCCCCCCCCCCCCC(=O)C(=O)N[C@H](C(=O)NCC(=O)OC(C)(C)C)C(C)C` [Compound 8b, (S)-tert-Butyl 2-(3-methyl-2-(2-oxohexadecanamido)butanamido)acetate] the “GIVA cPLA2 XI(50)” value [4] was 0.028 ± 0.015 mole fraction.

With `CCCCCCCCCCCCCCC(=O)C(=O)N[C@H](CCC(=O)O)CC(C)C` [Compound 25] the inhibition at 25 µM [3] was 62 ± 5%.

In the case of `CCCCCCCCCCC(=O)C(=O)N[C@@H](CCCC)CCC(=O)O` [Compound 20], the inhibition at 25 µM [3] is reported as 56 ± 6% and the IC50 [3] is reported as 10 µM.

In the case of `CCCCCCCCCCCCCCC(=O)C(=O)N[C@H](C(=O)NCC(=O)O)C(C)C` [Compound 9b, (S)-2-(3-Methyl-2-(2-oxohexadecanamido)butanamido)acetic acid], the “GIVA cPLA2 XI(50)” value [4] is reported as 0.061 ± 0.017 mole fraction.

In the case of `CCCCCCCCCCCCCCC(=O)C(=O)NCCCC(=O)CO` [AX006], the “GIVA cPLA2 XI(50)” value [1] is listed as 0.024 mole fraction and 0.024 ± 0.015 ^b mole fraction.

Work on `CCCCCCCCCCCCCCC(=O)C(=O)N[C@@H](CCCC)CCCC(=O)O` [Compound 35] yielded an inhibition at 25 µM [3] of 59 ± 4% and an IC50 [3] of 7 µM.
